Results from different studies.
Each line is one published result; the experiments were not run side by side.

Compound | cell line | test | conditions | endpoint | result
Cc1cc(C)n(C(C(=O)OC(C)C)n2nc(C)cc2C)n1 | A-431 | cell growth or viability, MTT | 72 h | IC50 | > 50 µM
CC(C)(C)c1cnc(CSc2cnc(NC(=O)C3CCN(CCCCCCCSc4cccc5c4C(=O)N(C4CCC(=O)NC4=O)C5=O)CC3)s2)o1 (stereo not drawn) | HH | cell growth or viability, CCK-8 | 0.1 µM | viability | 92.7%
CCOC(=O)c1nn(-c2cccc(Cl)c2)/c(=N/N=C(\C)c2ccc(NC(=O)c3ccc(Cl)cc3)cc2)s1 | HepG2 | cell growth or viability, MTT | 5 µM | viability | 2.59%
Nc1ncnc2c1c(/C=C/C(=O)N1CCC(CCO)CC1)nn2CC1CCCC1 | OE33 | cell growth or viability, resazurin | 5 days | EC50 | > 30 µM
C=CC(=O)NC1CCN(c2ncc3ncnc(Nc4ccc(Oc5ccc6c(c5)ncn6C)c(C)c4)c3n2)CC1 | SW 1116 | cell growth or viability |  | EC50 | 0.0152 µM
O=C(Nc1ccc([N+](=O)[O-])cc1)Nc1ccc(C(F)(F)F)cc1 | LAD2 | degranulation |  | IC50 | 0.17 µM
O=C(Nc1ccccc1)Nc1ccc(Oc2nnc(-c3ccc(Cl)cc3)c3ccccc23)cc1 | HepG2 | cell growth or viability, MTT | 0.312 µM | cell death | 93%
CN(C)C1CCN(C(=O)/C=C/c2nn(CC3CCCC3)c3ncnc(N)c23)CC1 | OE33 | cell growth or viability, resazurin | 5 days | EC50 | > 30 µM
CC(C)(C)c1cnc(CSc2cnc(NC(=O)C3CCN(CCCCCCCCSc4cccc5c4CN(C4CCC(=O)NC4=O)C5=O)CC3)s2)o1 (stereo not drawn) | HH | cell growth or viability, trypan blue | 48 h | IC50 | 0.114 µM
CNc1ncc2c(/C=C/C(=O)N3CCCCC3)nn(CC3CCCC3)c2n1 | OE33 | cell growth or viability, resazurin | 5 days | EC50 | > 30 µM
CC(C)(C)c1cnc(CSc2cnc(NC(=O)C3CCN(C(=O)CCCSc4cccc5c4C(=O)N(C4CCC(=O)NC4=O)C5=O)CC3)s2)o1 (stereo not drawn) | HH | cell growth or viability, CCK-8 | 0.1 µM | viability | 98%
CNc1ncc2c(/C=C/C(=O)N3CCC(OC)CC3)nn(Cc3ccccc3C)c2n1 | OE33 | cell growth or viability, resazurin | 5 days | EC50 | 7.84 µM
CC(=O)Nc1ccc(Oc2nnc(-c3ccc(Cl)cc3)c3ccccc23)cc1 | HepG2 | cell growth or viability, MTT | 5 µM | cell death | 93.5%
CNc1ncc2c(/C=C/C(=O)N3CCC(OC)CC3)nn(Cc3ccc(OC)cc3)c2n1 | OE33 | cell growth or viability, resazurin | 5 days | EC50 | 1.63 µM
C[C@H]1Oc2cc(cnc2N)-c2c(nn(C)c2C#N)CN(C)C(=O)c2ccc(F)cc21 | A-431 | cell growth or viability |  | IC50 | > 10 µM
CNc1ncc2c(/C=C/C(=O)N3CCC(OC)CC3)nn(Cc3ccccc3OC)c2n1 | OE33 | cell growth or viability, resazurin | 5 days | EC50 | 7.72 µM
CCOC(=O)c1nn(-c2cccc(Cl)c2)/c(=N/N=C(\C)c2ccc(NC(=O)c3ccccc3)cc2)s1 | HepG2 | cell growth or viability, MTT | 0.156 µM | viability | 25.9%

Compound | cell line | test | conditions | endpoint | result
O=C(Nc1ccc([N+](=O)[O-])cc1)Nc1cccc(C(F)(F)F)c1 | LAD2 | degranulation |  | IC50 | 0.75 µM
CC(=O)c1nn(-c2ccccc2Cl)/c(=N/N=C(\C)c2ccc(NC(=O)c3ccccc3)cc2)s1 | HepG2 | cell growth or viability, MTT | 0.156 µM | viability | 30.2%
O=C(Nc1ccc(Oc2nnc(-c3ccc(Cl)cc3)c3ccccc23)cc1)c1cccc([N+](=O)[O-])c1 | HepG2 | cell growth or viability, MTT | 0.625 µM | cell death | 32.3%
CC(C)(C)c1cnc(CSc2cnc(NC(=O)C3CCN(CCCCCSc4cccc5c4CN(C4CCC(=O)NC4=O)C5=O)CC3)s2)o1 (stereo not drawn) | HH | cell growth or viability, CCK-8 | 1 nM | viability | 96.6%
CC(=O)c1nn(-c2ccc(C)cc2)/c(=N/N=C(\C)c2ccc(NC(=O)c3ccccc3)cc2)s1 | HepG2 | cell growth or viability, MTT | 0.625 µM | viability | 5.4%
CC(=NNC(=O)c1ccccc1Br)c1ccc(Nc2nnc(-c3ccc(Cl)cc3)c3ccccc23)cc1 | HepG2 | cell growth or viability, MTT | 0.312 µM | cell death | 14.6%
CC(C)(C)c1cnc(CSc2cnc(NC(=O)C3CCN(CCCCSc4cccc5c4C(=O)N(C4CCC(=O)NC4=O)C5=O)CC3)s2)o1 (stereo not drawn) | HH | cell growth or viability, CCK-8 | 10 nM | viability | 105%
CC(=NNC(N)=S)c1ccc(Nc2nnc(-c3ccc(Cl)cc3)c3ccccc23)cc1 | HepG2 | cell growth or viability, MTT | 1.25 µM | cell death | 92.3%
CC(C)(C)c1cnc(CSc2cnc(NC(=O)C3CCN(C(=O)COCCOCCSc4cccc5c4C(=O)N(C4CCC(=O)NC4=O)C5=O)CC3)s2)o1 (stereo not drawn) | HH | cell growth or viability, CCK-8 | 0.25 µM | viability | 92.9%
O=C(Nc1ccccc1)Nc1cccc(Br)c1 | LAD2 | degranulation |  | IC50 | 22.1 µM
CC(=NNC(=O)c1cccnc1)c1ccc(Nc2nnc(-c3ccc(Cl)cc3)c3ccccc23)cc1 | HepG2 | cell growth or viability, MTT | 10 µM | cell death | 96.8%
CCOC1CCN(C(=O)/C=C/c2nn(Cc3cccc(C)c3)c3nc(NC)ncc23)CC1 | OE33 | cell growth or viability, resazurin | 5 days | EC50 | 2.28 µM
CC(=NNC(=S)Nc1ccccc1)c1ccc(Nc2nnc(-c3ccc(Cl)cc3)c3ccccc23)cc1 | HepG2 | cell growth or viability, MTT | 5 µM | cell death | 95.1%
O=C(Nc1cccc([N+](=O)[O-])c1)Nc1cccc(C(F)(F)F)c1 | LAD2 | degranulation |  | IC50 | 0.28 µM
CC(=NNC(=O)c1ccccc1O)c1ccc(Nc2nnc(-c3ccc(Cl)cc3)c3ccccc23)cc1 | HepG2 | cell growth or viability, MTT | 5 µM | cell death | 84.2%
Nc1ncnc2c1c(/C=C/C(=O)N1CCCC1)nn2CC1CCCC1 | OE33 | cell growth or viability, resazurin | 5 days | EC50 | > 30 µM
